Test results published in ChEMBL document CHEMBL3352608, “Medicinal chemistry optimization of antiplasmodial imidazopyridazine hits from high throughput screening of a softfocus kinase library: part 2” (J Med Chem, 2014).
Values after ≈ are worked out from the molar mass of the structure shown.

How the values were obtained:
[1] = Volume of distribution at steady state in Sprague-Dawley rat at 3.6 mg/kg, iv; type: ADME, organism-based; set-up: dose 3.6 mg/kg, route intravenous; details: in vivo, read-out: Vdss
Summary of the method: (§1)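 Adult male Sprague-Dawley rats fasted overnight; dose 3.6 mg/kg prepared fresh, dissolved in water/0.01 M HCl/propylene glycol/ethanol/Tween 80 (1:2:1:0.1:0.1), given orally (1 mL) or intravenously (350 µL). Food returned 5 h post-dose. Heparinized blood taken at set time points, plasma held at -80°C, analysed by LC/MS/MS; parameters by non-compartmental analysis.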

Rattus norvegicus [2] = test: AUC (0 to infinity) in Sprague-Dawley rat at 3.6 mg/kg, iv; type: ADME, organism-based, Plasma; set-up: time infinity, dose 3.6 mg/kg, route intravenous; details: in vivo; summary of the method: as §1
Rattus norvegicus [3] = test: AUC (0 to infinity) in Sprague-Dawley rat at 3.6 mg/kg, po; type: ADME, organism-based, Plasma; set-up: time infinity, dose 3.6 mg/kg, route oral; details: in vivo; summary of the method: as §1
Rattus norvegicus [4] = test: (§2) Cmax in Sprague-Dawley rat at 3.6 mg/kg, po; type: ADME, organism-based; set-up: dose 3.6 mg/kg, route oral; details: in vivo; summary of the method: as §1
Rattus norvegicus [5] = test: (§3) Tmax in Sprague-Dawley rat at 3.6 mg/kg, po; type: ADME, organism-based; set-up: dose 3.6 mg/kg, route oral; details: in vivo; summary of the method: as §1
[6] = (§4) Oral bioavailability in Sprague-Dawley rat at 3.6 mg/kg; type: ADME, organism-based; details: Sprague-Dawley, in vivo; summary of the method: as §1
Rattus norvegicus [7] = test: (§5) Apparent half life in Sprague-Dawley rat at 3.6 mg/kg, po; type: ADME, organism-based; set-up: dose 3.6 mg/kg, route oral; details: in vivo; summary of the method: as §1
[8] = Aqueous solubility of the compound at pH 2; type: physicochemical; details: buffer
[9] = Aqueous solubility of the compound at pH 6.5; type: physicochemical; details: buffer
Plasmodium falciparum [10] = test: Antiplasmodial activity against Plasmodium falciparum K1 by [3H]hypoxanthine incorporation assay; type: functional, organism-based
Summary of the method: (§6)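 Modified [3H]-hypoxanthine incorporation assay on P. falciparum asexual cultures, chloroquine and artesunate as references in every run. IC50 values are means of ≥2 independent experiments; individual values mostly within 2-fold (maximum 3-fold).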

Plasmodium falciparum [11] = test: Antiplasmodial activity against Plasmodium falciparum NF54 by [3H]hypoxanthine incorporation assay; type: functional, organism-based; summary of the method: as §6
[12] = Apparent half life in Sprague-Dawley rat at 3.6 mg/kg, iv; type: ADME, organism-based; set-up: dose 3.6 mg/kg, route intravenous; details: in vivo; summary of the method: as §1
[13] = as §2; type: ADME, organism-based; set-up: dose 3.6 mg/kg, route oral; details: Sprague-Dawley, in vivo; summary of the method: as §1
[14] = as §3; type: ADME, organism-based; set-up: dose 3.6 mg/kg, route oral; details: Sprague-Dawley, in vivo; summary of the method: as §1
Rattus norvegicus [15] = test: as §4; type: ADME, organism-based; details: in vivo; summary of the method: as §1
[16] = as §5; type: ADME, organism-based; set-up: dose 3.6 mg/kg, route oral; details: Sprague-Dawley, in vivo, read-out: t1/2(app) (converted); summary of the method: as §1
CHO = test: Cytotoxicity against CHO cells; type: cell-based, Cricetulus griseus; details: chinese hamster
[17] = Selectivity index, ratio of IC50 for CHO cells to IC50 for Plasmodium falciparum; type: toxicity, cell-based; details: hamster, read-out: Ratio IC50
Plasmodium berghei [18] = test: Antimalarial activity against Plasmodium berghei ANKA infected in mouse assessed as reduction in parasitemia at 50 mg/kg/day, po qd administered for 4 days relative to control; type: functional; set-up: Activity: scale not given: the % may be the effect or the level left
Summary of the method: (§7)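 Mice (n = 3) infected with GFP-transfected P. berghei ANKA; compound in HPMC suspension vehicle given orally once daily at 4, 24, 48 and 72 h after infection. Blood collected day 4 (96 h post-infection); parasitemia by flow cytometry (detection limit 0.1%). Activity = difference in mean % parasitemia between control and treated groups, as % of control.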

Plasmodium berghei [19] = test: Antimalarial activity against Plasmodium berghei ANKA infected in mouse assessed as reduction in parasitemia at 10 mg/kg/day, po qd administered for 4 days relative to control; type: functional; set-up: Activity: scale not given: the % may be the effect or the level left; summary of the method: as §7
Plasmodium berghei [20] = test: Antimalarial activity against Plasmodium berghei ANKA infected in mouse assessed as reduction in parasitemia at 3 mg/kg/day, po qd administered for 4 days relative to control; type: functional; set-up: Activity: scale not given: the % may be the effect or the level left; summary of the method: as §7
[21] = Plasma concentration in mouse infected with Plasmodium berghei ANKA at 50 mg/kg/day, po after 1 hr by HPLC analysis; type: ADME, organism-based; set-up: route oral
Summary of the method: (§8)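 P. berghei-infected mice dosed orally at 50 mg/kg daily for 4 days; blood sampled 1, 4 and 24 h after the first dose and analysed by HPLC for drug levels.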

[22] = Plasma concentration in mouse infected with Plasmodium berghei ANKA at 50 mg/kg/day, po after 4 hrs by HPLC analysis; type: ADME, organism-based; set-up: route oral; summary of the method: as §8
[23] = tested on: CHO cells (Cricetulus griseus); test: Cytotoxicity against Chinese hamster CHO cells
[24] = tested on: CHO cells (Cricetulus griseus); test: Selectivity index, ratio of IC50 for Chinese hamster CHO cells to IC50 for Plasmodium falciparum

CS(=O)(=O)c1ccc(-c2cnc3ccc(-c4cccc(S(=O)(=O)C5CC5)c4)nn23)cc1
Vd [1]: 2.3 L/kg
AUC (Rattus norvegicus [2]): 121 µM·h
AUC (Rattus norvegicus [3]): 27 µM·h
Cmax (Rattus norvegicus [4]): 1500 nM
Tmax (Rattus norvegicus [5]): 12 h
bioavailability [6]: 24%
t1/2(app) (Rattus norvegicus [7]): 4.8 h
solubility [8]: 19 µM (≈ 8.62 µg/mL)
solubility [9]: < 5 µM
IC50 (Plasmodium falciparum [10]): 530 pM
IC50 (Plasmodium falciparum [11]): 880 pM

C[S+]([O-])c1ccc(-c2cnc3ccc(-c4cccc(S(=O)(=O)C5CC5)c4)nn23)cc1 (centres undefined)
half-life [12]: 0.55 h
Vd [1]: 0.73 L/kg
AUC (Rattus norvegicus [2]): 3.3 µM·h
AUC (Rattus norvegicus [3]): 0.36 µM·h
Cmax [13]: 40 nM
Tmax [14]: 8 h
bioavailability (Rattus norvegicus [15]): 11%
half-life [16]: 4.8 h
solubility [8]: 61 µM (≈ 26.7 µg/mL)
solubility [9]: < 5 µM
IC50 (Plasmodium falciparum [11]): 1100 pM
Activity (CHO): Non-toxic
selectivity ratio [17]: > 1000
Activity (Plasmodium berghei [18]): 99.8%
MSD (Plasmodium berghei [18]): >30 days
Activity (Plasmodium berghei [19]): 99.6%
MSD (Plasmodium berghei [19]): 8 days
Activity (Plasmodium berghei [20]): 98%
MSD (Plasmodium berghei [20]): 7 days
concentration at 1 h [21]: 80 nM
concentration at 4 h [22]: 20 nM
Activity [23]: Non-toxic
selectivity ratio [24]: > 1000
